Structures are written as SMILES.

IC50 data for eight compounds are collected here from ChEMBL document CHEMBL1156807, “Catalysis and inhibition of Mycobacterium tuberculosis methionine aminopeptidase” (J Med Chem, 2010).

The nature of assay [1]: Inhibition of Mycobacterium tuberculosis H37Rv MetAP1c in presence of 50 uM Fe(2+) by Met-AMC substrate hydrolysis assay. Summed up: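 Recombinant MtMetAP1c (mapB gene) was expressed in E. coli BL21(DE3) and purified as the apoenzyme (0.5 µM). It was activated with FeCl2 50 µM plus 100 µM ascorbic acid, CoCl2 10 µM, MnCl2 20 µM or NiCl2 20 µM. Buffer was 50 mM MOPS pH 7.5 with 100 µM Met-AMC at room temperature, read by fluorescence at ex 360/em 460.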

Assay [2] can be described thus: Inhibition of Mycobacterium tuberculosis H37Rv MetAP1c in presence of 50 uM Ni(2+) by Met-AMC substrate hydrolysis assay.
Assay [3] in a line: Inhibition of Mycobacterium tuberculosis H37Rv MetAP1c in presence of 50 uM Co(2+) by Met-AMC substrate hydrolysis assay.
A short description of assay [4]: Inhibition of Mycobacterium tuberculosis H37Rv MetAP1c in presence of 50 uM Mn(2+) by Met-AMC substrate hydrolysis assay.
Assay [5] can be described thus: Inhibition of Mycobacterium tuberculosis MetAP1c expressed in Escherichia coli lacking endogenous MetAP by cell based Met-AMC substrate hydrolysis assay. A digest of the protocol:
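E. coli carrying a chromosomal amber mutation in EcMetAP and complemented by plasmid-borne MtMetAP1c were grown to exponential phase and washed. Cells were stored in CaCl2/Tris/glycerol at −80 °C. The assay held 150 µM Met-AMC, 5 mM CaCl2 (for permeabilization) and 50 mM Tris pH 7.5, with inhibitor at 12 serial dilutions. Fluorescence (ex 360/em 460) was read every 2 min for 6-8 hr at room temperature. IC50 came from hydrolysis rates.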

A short description of assay [6]: Inhibition of Mycobacterium tuberculosis MetAP1c mediated cell growth of Escherichia coli lacking endogenous MetAP complemented with MtMetAP1c after 72 hrs by resazurin dye reduction method.

As for `O=C(O)c1ccc(-c2ccccc2Cl)o1`, the concentration for half-maximal inhibition (IC50) was > 500 µM in assay [1], > 500 µM in assay [2], > 500 µM in assay [3] and 16 µM in assay [4].

As for `O=C(O)c1ccc(-c2cc(Cl)ccc2Cl)o1`, the IC50 in assay [1] is > 500 µM; in assay [2], > 500 µM; in assay [3], > 500 µM; in assay [4] it was 14 µM; in assay [5] it was 623 µM; in assay [6], > 1000 µM.

In the case of `Cc1ccsc1-c1ccc(O)c(O)c1`, the IC50 in assay [1] came out at 1.4 µM; in assay [2] it was 60 µM; in assay [3], 38 µM; in assay [4], 14 µM; in assay [5], 35 µM; in assay [6], 89.5 µM.

On to `Cc1nc(-c2ccc(O)c(O)c2)cs1`, for which the 50% inhibitory concentration (IC50) is 3.6 µM in assay [1]; 104 µM in assay [2]; 76 µM in assay [3]; 37 µM in assay [4]; 20 µM in assay [5]; 208 µM in assay [6].

As for `Cc1ccc(CSc2nnc(N)[nH]2)cc1`, the half-maximal inhibitory concentration (IC50) in assay [1] is > 500 µM; in assay [2], 2.5 µM; in assay [3], 0.69 µM; in assay [4] it was 26 µM; in assay [5], 281 µM; in assay [6], > 1000 µM.

Consider `Fc1ccc(CSc2nnc[nH]2)cc1`, for which the IC50 in assay [1] is > 500 µM; in assay [3] it was 2 µM; in assay [4], 143 µM.

Take `Nc1nnc(SCc2ccc(F)cc2)[nH]1`: the IC50 in assay [1] was > 500 µM; in assay [2] it was 1.3 µM; in assay [3], 0.74 µM; in assay [4] it was 18 µM; in assay [5], 121 µM; in assay [6], > 1000 µM.

As to `Nc1nnc(SCc2ccc(Cl)cc2Cl)[nH]1`, the 50% inhibitory concentration (IC50) in assay [1] amounted to 40 µM; in assay [4], 2 µM.
